Experimental findings from ChEMBL document CHEMBL4665862, “Synthesis and biological activity of C-7, C-9 and C-10 modified taxane analogues from 1-deoxybaccatin VI” (Bioorg Med Chem, 2020) are described below.

One assay relates to A549. The experiment in a line: Cytotoxicity against human A549 cells assessed as reduction in cell viability incubated for 72 hrs by CCK-8 assay. The assay is classed as functional, cell-based. The note with it: A549, 72 h. In a few lines: (§1)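 Exponentially growing human tumour cells were exposed for 72 h to compounds formulated in DMSO solution. Cell survival was read by the CCK-8 method, and IC50 values were taken from the dose–response curves.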
(In general: Tetrazolium dyes change colour on reduction, which living cells bring about.)

In the next assay the test system is MDA-MB-231. The experiment in a line: Cytotoxicity against human MDA-MB-231 cells assessed as reduction in cell viability incubated for 72 hrs by CCK-8 assay. The note with it: MDA-MB-231, 72 h. Format: functional, cell-based. In a few lines:
as §1

A short description of assay [1]: Cytotoxicity against human drug-resistant A549/T cells assessed as reduction in cell viability incubated for 72 hrs by CCK-8 assay. The assay is classed as functional, cell-based. The following applies: A549, 72 h. In a few lines: as §1
Assay [2] in a line: Potency index, ratio of paclitaxel IC50 to compound IC50 for cytotoxicity against drug-resistant human A549/T cells assessed as reduction in cell viability incubated for 72 hrs by CCK-8 assay. The assay is classed as functional.

As a reminder, the IC50 is the midpoint of a concentration-inhibition curve. Take `CC(=O)O[C@H]1C[C@H]2OC[C@@]2(OC(C)=O)[C@H]2[C@H](OC(=O)c3ccccc3)C3C[C@H](OC(=O)[C@H](O)[C@@H](NC(=O)c4ccc(C)cc4)c4ccccc4)C(C)=C([C@H]4OC(=O)O[C@@H]4[C@]12C)C3(C)C` (some centres undefined): the half-maximal inhibitory concentration (IC50) with A549 was 0.062 µM; in the assay on MDA-MB-231 it was 0.119 µM; in assay [1], 0.229 µM. In assay [2], the Ratio worked out at 7.
For `CC(=O)O[C@H]1C[C@H]2OC[C@@]2(OC(C)=O)[C@H]2[C@H](OC(=O)c3ccccc3)C3C[C@H](OC(=O)[C@H](O)[C@@H](NC(=O)c4cccc(Br)c4)c4ccccc4)C(C)=C([C@H]4OC(=O)O[C@@H]4[C@]12C)C3(C)C` (some centres undefined), the IC50 was found to be 0.329 µM in the assay with A549, 2.02 µM in the assay with MDA-MB-231 and 2.89 µM in assay [1].
`CC(=O)O[C@H]1C[C@H]2OC[C@@]2(OC(C)=O)[C@H]2[C@H](OC(=O)c3ccccc3)C3C[C@H](OC(=O)[C@H](O)[C@@H](NC(=O)c4ccc(F)c(F)c4)c4ccccc4)C(C)=C([C@H]4OC(=O)O[C@@H]4[C@]12C)C3(C)C` (some centres undefined): the IC50 in the assay on A549 was found to be 0.408 µM; with MDA-MB-231, 1.95 µM; in assay [1] it was 2.89 µM.
The matching figures for `CC(=O)O[C@H]1C[C@H]2OC[C@@]2(OC(C)=O)[C@H]2[C@H](OC(=O)c3ccccc3)C3C[C@H](OC(=O)[C@H](O)[C@@H](NC(=O)c4ccc(F)cc4)c4ccccc4)C(C)=C([C@H]4OC(=O)O[C@@H]4[C@]12C)C3(C)C` (some centres undefined): 0.133 µM, 0.209 µM and 1.03 µM.
For `CC(=O)O[C@H]1C[C@H]2OC[C@@]2(OC(C)=O)[C@H]2[C@H](OC(=O)c3ccccc3)C3C[C@H](OC(=O)[C@H](O)[C@@H](NC(=O)c4ccccc4)c4ccccc4)C(C)=C([C@H]4OC(=O)O[C@@H]4[C@]12C)C3(C)C` (some centres undefined), the IC50 in the assay on A549 is 0.022 µM; with MDA-MB-231, 0.124 µM; in assay [1] it was 0.229 µM. Also, the Ratio in assay [2] amounted to 7.
As for `CC(=O)O[C@H]1C[C@H]2OC[C@@]2(OC(C)=O)[C@H]2[C@H](OC(=O)c3ccccc3)C3C[C@H](OC(=O)[C@H](O)[C@@H](NC(=O)c4ccccc4F)c4ccccc4)C(C)=C([C@H]4OC(=O)O[C@@H]4[C@]12C)C3(C)C` (some centres undefined), the IC50 with A549 was 0.115 µM; with MDA-MB-231, 0.182 µM; in assay [1], 4.9 µM.
The matching figures for `CC(=O)O[C@H]1C[C@H]2OC[C@@]2(OC(C)=O)[C@H]2[C@H](OC(=O)c3ccccc3)C3C[C@H](OC(=O)[C@H](O)[C@@H](NC(=O)c4cccc(F)c4)c4ccccc4)C(C)=C([C@H]4OC(=O)O[C@@H]4[C@]12C)C3(C)C` (some centres undefined): 0.068 µM, 0.183 µM and 2.34 µM.
Consider `COc1cccc(C(=O)N[C@@H](c2ccccc2)[C@@H](O)C(=O)O[C@H]2CC3[C@@H](OC(=O)c4ccccc4)[C@@H]4[C@]5(OC(C)=O)CO[C@@H]5C[C@H](OC(C)=O)[C@@]4(C)[C@H]4OC(=O)O[C@@H]4C(=C2C)C3(C)C)c1` (some centres undefined), for which the IC50 in the assay with A549 was determined as 0.069 µM; with MDA-MB-231 it was 0.068 µM; in assay [1] it was 3.02 µM.
The matching figures for `CC(=O)O[C@H]1C(=O)[C@@]2(C)[C@H]([C@H](OC(=O)c3ccccc3)[C@]3(O)C[C@H](OC(=O)[C@H](O)[C@@H](NC(=O)c4ccccc4)c4ccccc4)C(C)=C1C3(C)C)[C@]1(OC(C)=O)CO[C@@H]1C[C@@H]2O` [PACLITAXEL]: 0.013 µM, 0.02 µM and 1.58 µM.
